Source: ChEMBL document CHEMBL3124836, “Pyrano-isoflavans from Glycyrrhiza uralensis with antibacterial activity against Streptococcus mutans and Porphyromonas gingivalis” (2014)
In brackets after ≈: the same amount, converted by molar mass.

Assays:
Assay type in all cases: functional
Streptococcus mutans [1] = assay: Bactericidal activity against Streptococcus mutans ATCC 35668 after 3 days; conditions: ATCC 35668, 72 h
Outline: (§1)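 From microbroth wells without visible growth after 24 h, aliquots were spread on THB agar and incubated 3 days at 37 °C. MBC was the lowest concentration giving no colony formation. Three independent experiments.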

Porphyromonas gingivalis [2] = assay: Antibacterial activity against Porphyromonas gingivalis ATCC 33277 after 24 hrs by microbroth dilution assay; conditions: ATCC 33277, 24 h
Outline: (§2)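 EtOH stocks tested as a 2-fold series (200–0.78 μg/mL) mixed with an equal volume of overnight culture diluted to OD660 0.2. Medium was THB plus hemin 10 μg/mL and vitamin K 10 μg/mL. P. gingivalis was run anaerobically (N2/H2/CO2 80/10/10) and S. mutans aerobically. After 24 h at 37 °C growth was read visually; MIC was the lowest concentration without growth. Three independent experiments.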

Streptococcus mutans [3] = assay: Antibacterial activity against Streptococcus mutans ATCC 35668 after 24 hrs by microbroth dilution assay; conditions: ATCC 35668, 24 h; outline: as §2
Porphyromonas gingivalis [4] = assay: Bactericidal activity against Porphyromonas gingivalis ATCC 33277 after 3 days; conditions: ATCC 33277, 72 h; outline: as §1

| SMILES | MIC (Porphyromonas gingivalis [2]) [µg/mL] | MIC (Streptococcus mutans [3]) [µg/mL] | MBC (Streptococcus mutans [1]) [µg/mL] | MBC (Porphyromonas gingivalis [4]) [µg/mL] |
| --- | --- | --- | --- | --- |
| COc1c(CC=C(C)C)c(O)cc2c1C[C@H](c1ccc3c(c1O)C=CC(C)(C)O3)CO2 | 12.5 (≈ 29.6 µM) | 12.5 (≈ 29.6 µM) | 12.5 (≈ 29.6 µM) | 12.5 (≈ 29.6 µM) |
| COc1c(CC=C(C)C)c(O)cc2c1C[C@H](c1ccc(O)c(CC=C(C)C)c1O)CO2 [LICORICIDIN] | 3.12 (≈ 7.36 µM) | 12.5 (≈ 29.4 µM) | 25 (≈ 58.9 µM) | 3.12 (≈ 7.36 µM) |
| COc1c(CC=C(C)C)c(O)cc2c1[C@@H]1Oc3c(ccc(O)c3CC=C(C)C)[C@@H]1CO2 | 50 (≈ 118 µM) | 200 (≈ 473 µM) | > 200 | 50 (≈ 118 µM) |
| COc1c(CC=C(C)C)c(O)cc2c1C[C@H](c1ccc(O)c3c1OC(C)(C)C=C3)CO2 | 6.25 (≈ 14.8 µM) | 6.25 (≈ 14.8 µM) | 6.25 (≈ 14.8 µM) | 6.25 (≈ 14.8 µM) |
| COc1c(CC=C(C)C)c(O)cc2c1C[C@H](C1=CC(=O)C(O)=C(CC=C(C)C)C1=O)CO2 | 25 (≈ 57 µM) | > 200 | > 200 | 25 (≈ 57 µM) |
| COc1cc2occ(-c3ccc(O)cc3)c(=O)c2c(O)c1CC=C(C)C [GANCAONIN G] | 200 (≈ 568 µM) | > 200 | > 200 | 200 (≈ 568 µM) |

Now from value to molecule, other results behind:

| MIC (Porphyromonas gingivalis [2]) [µg/mL] | MIC (Streptococcus mutans [3]) [µg/mL] | SMILES | MBC (Streptococcus mutans [1]) [µg/mL] | MBC (Porphyromonas gingivalis [4]) [µg/mL] |
| --- | --- | --- | --- | --- |
| 6.25 (≈ 14.8 µM) | 25 (≈ 59.2 µM) | COc1c2c(cc3c1C[C@H](c1ccc(O)c(CC=C(C)C)c1O)CO3)OC(C)(C)C=C2 | > 200 | 6.25 (≈ 14.8 µM) |
| – | 0.05 (≈ 0.15 µM) | CC1(C)S[C@@H]2[C@H](NC(=O)Cc3ccccc3)C(=O)N2[C@H]1C(=O)O [PENICILLIN G] | 1.56 (≈ 4.67 µM) | – |
| 200 (≈ 546 µM) | > 200 | COc1c2c(cc3oc(=O)c4c5ccc(O)cc5oc4c13)OC(C)(C)CC2 [ISOGLYCYROL] | > 200 | 200 (≈ 546 µM) |
| 1.56 (≈ 3.51 µM) | – | CN(C)[C@@H]1C(O)=C(C(N)=O)C(=O)[C@@]2(O)C(O)=C3C(=O)c4c(O)cccc4[C@@](C)(O)[C@H]3C[C@@H]12 [TETRACYCLINE] | – | 12.5 (≈ 28.1 µM) |
